# APP 5'UTR act: activates APP 5'UTR luciferase reporter; SH-SY5Y APP 5'UTR luciferase reporter, luminescence; zero percent = DMSO vehicle wells; activation, % at 2 µM; actives 1% (n = 190,000); AID 1276;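 active = activation above a set limit, based on mean plus 3 SD of controls, cut at about 140% in these data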
# STAT1 activator: increases IFN-gamma driven STAT1 reporter signal; actives 2.6% (n = 200,000); activation (% of control), % at 5.5 µM; NIH 3T3 STAT1-luciferase reporter, luminescence; 100% = IFN-gamma alone, no compound; AID 932;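 active = activation above the screen-wide mean activation plus 3 SD, cut at about 130% in these data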;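 note: raw ratio to IFN-gamma control signal so 100% means no change and 0% no light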
# NF-kB expr up: NF-kB expression increase, human neuronal cells; fold change at 12.5 µM; NF-kB reporter expression; stronger effect = higher value; actives 1.6% (n = 190,000); AID 1239; in the data active = fold change above about 3.3
# STAT3 act: increases IL-6 driven STAT3 reporter signal | U3A cells, IL-6 STAT3-luciferase reporter, luminescence; 100% = signal with IL-6 EC80 alone | activation (% of control), % at 5.6 µM | actives 0.91% (n = 190,000);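 active = activation above the screen-wide mean of compound activation plus 3 SD, cut at about 130% in these data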;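 note: 0% = background luminescence of wells with medium and substrate only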
#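 Material: STAT3-luciferase reporter U3A cells; Probe or stimulus: IL-6 (33 ng/mL); Incubation: compound pre-incubation 1 h before IL-6, then 6 h stimulation at 37 °C; Technique: luminescence from STAT3-driven luciferase reporter; Evaluation: % activation versus median of IL-6-stimulated wells; Controls: IL-6-only high control.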
# STAT1 inh: reduces IFN-gamma driven STAT1 reporter signal. NIH 3T3 STAT1-luciferase reporter, luminescence. actives 0.35% (n = 200,000). inhibition, % at 5.5 µM;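 active = inhibition above a set limit, the mean inhibition across all tested compounds plus 3 SD, cut at about 34% in these data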;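 note: 0% = IFN-gamma with DMSO and 100% = IFN-gamma with 300 µM nifuroxazide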
# STAT3 inh-1: reduces IL-6 driven STAT3 reporter signal. U3A cells, IL-6 STAT3-luciferase reporter, luminescence; host cell line lacks STAT1. inhibition, % at 5.5 µM. actives 0.89% (n = 190,000);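 active = inhibition above the mean inhibition across all screened compounds plus 3 SD, cut at about 44% in these data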;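 note: 0% = DMSO only wells and 100% = 100 µM nifuroxazide control wells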
# STAT3 inh-2: confirmation of STAT3 signaling inhibitors; shares compounds with STAT3 inh-1; U3A cells, IL-6 STAT3 luciferase reporter, luminescence; cell line lacks STAT1; inhibition, % at 5.7 µM; actives 45% (n = 1,200);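 active = inhibition above the hit cutoff computed for the primary STAT3 screen, cut at about 44% in these data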;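 note: 0% = IL-6 plus DMSO and 100% = IL-6 plus nifuroxazide control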
# NFkB inh 2: inhibits NF-kappaB, counter-screen to STAT3 inhibitors; HEK293T NF-kB luciferase reporter, TNF-alpha induced; actives 36% (n = 1,200); shares compounds with STAT3 inh-1; AID 1308; inhibition, % at 5.7 µM;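 active = inhibition above the mean of solvent-only control wells plus 3 SD, cutoff set per campaign, cut at about 13% in these data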;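 note: 0% = TNF-alpha with DMSO and 100% = TNF-alpha with MG high control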
# STAT1 inh STAT3c: counter-screen for STAT3 inhibitors: STAT1 inhibition | actives 27% (n = 1,200) | AID 1317 | NIH 3T3 STAT1-luciferase reporter, IFN-gamma induced, luminescence | shares compounds with STAT3 inh-1 | inhibition, % at 5.7 µM;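 active = inhibition above the mean plus 3 SD of solvent-only control wells, limit set per screening run, cut at about 16% in these data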;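 note: 0% = DMSO with IFN-gamma and 100% = nifuroxazide control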
# Active calls of the source: *; / = not tested or not shown. Shown are actives, neighbours in structure and some others; about 4.9% of the full set was active somewhere.
SMILES,APP 5'UTR act,STAT1 activator,NF-kB expr up,STAT3 act,STAT1 inh,STAT3 inh-1,STAT3 inh-2,NFkB inh 2,STAT1 inh STAT3c
Cc1ccc(S(=O)(=O)C(C#N)c2nc3ccccc3nc2N2CCN(C)CC2)cc1C (configuration not stated),6.3,105.8,1.01,60.3,-6.2,50.4*,38.8,9.9,-8.6
CC(=O)c1cccc(NC(=O)c2noc3c2CCc2ccccc2-3)c1,169.4*,123.2,1.65,82.7,-27.6,26.8,/,/,/
O=C(Nc1ccc2c(c1)nc1n2CCSC1)c1ccco1,110.2,96.2,2.82,50.6,4.1,63.2*,23.7,-16.4,-38.5
COC(=O)c1sc(NC(=O)/C=C/c2ccc(C)cc2)nc1C,30.2,103.5,1.24,92.1,-4.0,13.3,/,/,/
CS(=O)(=O)N1CCc2cc(S(=O)(=O)Nc3ccc4c(c3)OCCO4)ccc21,9.9,74.9,0.71,63.9,27.2,46.0*,36.3,1.8,20.8*
Cc1cnc(C(=O)Nc2cccc(S(=O)(=O)N(C)C)c2)cn1,41.8,95.6,1.03,98.9,4.8,0.7,/,/,/
COc1ccccc1C(=O)N/C(=C/c1ccc(Br)cc1)C(=O)N1CCCC1,11.5,90.9,0.77,103.5,7.9,1.8,/,/,/
Cc1cc(NCCCN2CCOCC2)n2ncc(-c3ccc(Cl)cc3)c2n1,47.1,109.4,1.11,125.4,-10.2,-27.3,/,/,/
COc1ccc(NC(=O)c2ccccc2[N+](=O)[O-])cc1,9.1,105.6,1.23,96.0,-6.2,7.6,/,/,/
Cn1cc(C(=O)c2ccc(Cl)cc2)cc1-c1nc2ccccc2n1C,/,85.2,0.49,66.1,16.2,46.1*,31.9,-3.4,5.8
O=C(c1ccc2c(c1)N(Cc1cccc(Cl)c1)C(=O)c1ccccc1S2(=O)=O)N1CCN(c2ccccn2)CC1,20.8,95.8,1.24,109.0,3.4,-7.2,/,/,/
O=C1CCCc2nc3c(cc21)C(O)Oc1ccccc1-3 (configuration not stated),9.8,104.9,/,95.4,-7.3,10.2,/,/,/
CC(C)(C)C(=O)Nc1ccccc1C(=O)OCC(=O)c1ccc2c(c1)OCCO2,24.3,96.5,0.67,105.9,3.8,-7.3,/,/,/
COc1ccc(-n2cc(C(=O)c3ccccc3O)cn2)cc1,236.3*,100.0,3.94*,49.7,-0.2,65.4*,14.3,11.9,-101.7
COc1ccc(-c2cn3cccnc3n2)cc1Br,-4.4,106.8,1.73,91.2,-7.6,13.8,/,/,/
COc1ccc(-c2cc3nc(C)cc(N)n3n2)cc1,147.4*,77.9,4.14*,42.0,24.2,69.1*,25.4,9.9,-38.2
CCCC(=O)Nc1cccc(NC(=O)c2cccc([N+](=O)[O-])c2C)c1,5.3,94.1,1.02,96.6,6.6,6.2,/,/,/
Cc1cc(C(=O)N2CCN(S(=O)(=O)c3ccccc3F)CC2)c(C)o1,-19.9,99.3,1.53,105.0,1.4,-5.4,/,/,/
O=C(Nc1cc(Cl)ccn1)C1CCN(S(=O)(=O)c2cccs2)CC1,3.8,100.0,1.25,56.2,0.0,51.2*,43.1,1.3,-7.4
CC1(C)CC(N2CCN(c3ccccc3)CC2)=CC(=[N+]2CCCC2)C1,8.6,78.5,0.52,36.8,23.6,80.4*,76.8*,-1.8,27.0*
O=S(=O)(NCc1cc(-c2ccccc2Cl)no1)c1ccc(Cl)cc1,12.0,100.1,1.08,112.8,-0.1,-9.6,/,/,/
O=C(Nc1ccnc(-c2ccncc2)n1)c1ccc(Cl)cc1,3.2,98.2,1.06,97.1,1.3,5.9,/,/,/
CC(=O)Nc1ccc(N/C=C/C(=O)c2ccco2)cc1,49.7,141.2*,2.43,96.3,-44.7,3.9,/,/,/
CC(=O)Oc1c(S(=O)(=O)c2ccccc2)c(C)nn1C(C)(C)C,-2.4,97.4,1.23,121.2,2.8,-22.9,/,/,/
COc1ccc(Br)cc1S(=O)(=O)NCc1ccccc1,11.7,83.2,1.16,88.0,18.9,12.4,/,/,/
SMILES,APP 5'UTR act,STAT1 activator,NF-kB expr up,STAT3 act,STAT1 inh,STAT3 inh-1,STAT3 inh-2,NFkB inh 2,STAT1 inh STAT3c
Cc1ccc(C23CC4CC(CC(C(=O)OCC(=O)NC5CCS(=O)(=O)C5)(C4)C2)C3)cc1 (configuration not stated),3.4,89.7,1.23,89.0,10.5,14.4,/,/,/
CCC(=O)N1CCCc2cc(S(=O)(=O)N3CCN(c4ccccc4F)CC3)ccc21,10.8,80.5,0.74,61.9,21.5,52.6*,35.6,11.0,12.5
COC(=O)c1nn(-c2ccc3c(c2)CCN3C(C)=O)cc1O,-22.8,88.8,0.91,13.8,12.3,100.5*,84.5*,-9.7,-26.9
O=C(Cn1nnc(-c2cccs2)n1)Nc1ccccc1C(F)(F)F,-9.4,91.6,1.15,108.5,10.5,-4.8,/,/,/
OC1(c2ccc(OC(F)F)cc2)CSC(=Nc2cccnc2)N1C1CC1 (configuration not stated),-2.5,86.8,0.96,59.8,14.6,53.2*,39.7,3.2,9.6
CCCc1nnc(NC(=O)CCC(=O)N2CCN(CCOc3ccc(C)cc3)CC2)s1,12.0,90.9,0.74,61.9,9.9,49.8*,40.2,1.9,0.5
CNc1c([N+](=O)[O-])cnn1-c1ccccn1,4.9,100.8,0.99,97.0,-2.7,13.5,/,/,/
Cc1cccc(OCC(=O)Nc2ccc(N3CCN(C(=O)c4ccco4)CC3)cc2)c1,-6.2,89.7,0.6,61.7,11.4,53.9*,48.8*,12.8,16.7*
Cc1cccc(-n2ncc3c(N4CCOCC4)ncnc32)c1,66.6,90.6,1.57,33.1,10.4,77.7*,62.3*,28.2*,-19.5
O=c1c2sc(-c3ccccc3)cc2nc2n1CCC2,125.1,106.5,3.9*,61.5,-7.1,48.6*,33.4,-11.3,-76.1
CCN(CC)C(=O)C1CCN(S(=O)(=O)c2ccc3oc4ccccc4c3c2)CC1,2.4,88.2,1.12,68.4,12.9,44.7*,33.0,5.0,10.7
Nc1ccc(C(=O)OCc2nc3cc4ccccc4cc3[nH]2)cc1,-3.7,113.6,1.53,99.6,-16.9,4.2,/,/,/
CN=c1scc(C)n1/N=C/c1ccc(O)c(O)c1O,0.0,89.7,0.98,80.6,9.2,23.3,/,/,/
